Laboratory results: PubChem BioAssay
Records with an inconclusive call do not appear.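 Rule for the calls, unless noted: active = RAM network inhibition above 8.4% in each of two replicates, 3 SD over the compound average; inconclusive = above 8.4% inhibition in only one replicate; inactive = 8.4% inhibition or less in each replicate.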

Key:
[1] = OD615 S. cerevisiae growth inhibition, permissive medium, pilot counter-assay, permissive growth control for S. cerevisiae lifespan shortening project (AID 705;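 active = growth inhibition above 25% in both replicates, a cutoff set 3 SD above the mean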); details: OD615, 24 h, at 10 µM, hits give high values
How it was run: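 System: Engineered DeaD yeast | Buffer or medium: SC raffinose/galactose permissive medium | Incubation: Cells pre-grown 4 h, then 24 h compound exposure, 30 °C humidified | Measured by: Absorbance (optical density) at 615 nm | Read-out: Reduction in yeast growth (OD615)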

[2] = Restrictive medium S. cerevisiae growth inhibition, OD615, pilot screen of yeast lifespan reduction project, restrictive growth control (AID 706;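 active = growth inhibition above a set limit, 3 SD over mean compound inhibition, in both replicates, cut at about 43% in these data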;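 note: modified DeaD lifespan yeast strain shifted to restrictive glucose medium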); details: OD615, 48 h, at 10 µM, hits give high values
How it was run: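 Material: modified S. cerevisiae; Medium: glucose-based CSMM-D restrictive medium; Compound dosing: one concentration, 10 µM final, 0.25% DMSO; Incubation: 48 h compound exposure at 30 °C; Measured by: OD615.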

[3] = viability gain of MRP-1-high H69AR cells under doxorubicin, pilot screen, MRP-1 activator project, CellTiter-Glo, duplicate (AID 807;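 active = viability increase at or above a cutoff of the median across tested compounds plus 3 SD, cut at about 8.5% in these data, passing the limit was not always enough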;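 note: compound pretreatment 18-22 h then 72 h combined with doxorubicin; 0% = doxorubicin alone and 100% = vehicle without doxorubicin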); details: H69AR viability with doxorubicin, CellTiter-Glo luminescence; at 10 µM; hits give high values
[4] = growth suppression of beta-catenin knockout HCT116, pilot screen, human colon tumor cells (AID 823;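 active = cell viability at or below a set limit in both duplicate runs, the limit being the all-compound median minus 4 SD, cut at about 23% in these data, passing the limit was not always enough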;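 note: 0% = wells killed by 20 µM Hyamine and 100% = untreated DMSO cell wells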); details: CellTiter-Glo, 60 h, at 10 µM, hits give low values
[5] = growth suppression of PTEN-deleted HCT116, pilot screen, cell-based, HCT116 clonal line, CellTiter-Glo (AID 824;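 active = viability at or below 27.92% in each of two runs, the all-compound median minus 4 SD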;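 note: 0% = 20 µM Hyamine control and 100% = vehicle cell control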); details: 60 h, at 10 µM, hits give low values
[6] = inhibitors of the yeast RAM network, pilot screen, dse1pr::URA3 reporter, 5-FOA selection (AID 869;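 active = inhibition over a set limit, the all-compound mean plus 3 SD, in both replicate runs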;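 note: 0% = DMSO wells with no growth and 100% = 10 µM 1-NA-PP1 with full growth; RAM network block rescues cells from 5-FOA so hits raise OD615 growth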); details: S. cerevisiae dse1pr::URA3 5-FOA growth, OD615, 2 d; at 10 µM; hits give high values; strain carries analog-sensitive mutant Cbk1 kinase
[7] = RAM signaling pathway blockade in yeast – S. cerevisiae, Pdr1DBD-CYC8 efflux-inhibited sensitized strain, primary screen (AID 1298);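 note: 0% = DMSO untreated cells without growth and 100% = 10 µM 1-NA-PP1 full growth; higher means more yeast growth rescued from 5-FOA killing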; details: S. cerevisiae cbk1-as DSE1-URA3 strain, 5-FOA growth OD615, 2 d; at 50 µM; hits give high values

COc1cccc(C2CC(=O)N3CN(c4ccccc4F)CSC3=C2C#N)c1 (stereo not drawn)
inactive: growth inhibition [1] 6.38% | growth inhibition [2] 2.71% | viability increase [3] -1.76% | viability [4] 102% | viability [5] 94.3% | inhibition [6] 2.96% | RAM network inhibition [7] 5.8%

O=C(Nc1nc2cc3c(cc2s1)OCO3)C1=COCCO1
inactive: growth inhibition [1] -9.14% | growth inhibition [2] -31.3% | viability increase [3] -6.84% | viability [4] 45.8% | viability [5] 41.3% | inhibition [6] 1.75% | RAM network inhibition [7] 5.3%

CC1CCCCN1c1nnc(NC(=O)Cn2c(=O)oc3ccccc32)s1 (stereo not drawn)
inactive: growth inhibition [1] -4.21% | growth inhibition [2] -14.8% | viability increase [3] -1.54% | viability [4] 110% | viability [5] 97.8% | inhibition [6] -0.575% | RAM network inhibition [7] 4.48%

Cc1nc2sc(C(c3ccco3)N3CCC(Cc4ccccc4)CC3)c(O)n2n1 (stereo not drawn)
inactive: growth inhibition [1] 0.165% | growth inhibition [2] 4.34% | viability increase [3] 0.64% | viability [4] 95.2% | viability [5] 91.4% | inhibition [6] 1.14% | RAM network inhibition [7] 9.02%

CCN(CC)CCNC(=O)c1cc2c(=O)n(C)c3ccccc3c2n1C
inactive: growth inhibition [1] -4.52% | growth inhibition [2] -6.67% | viability increase [3] -4.8% | viability [4] 49.8% | viability [5] 51.4% | inhibition [6] 1.88% | RAM network inhibition [7] 0.31%

COc1ccc(N(CC(=O)NCc2ccc3c(c2)OCO3)S(=O)(=O)c2c(C)nn(C)c2C)cc1
inactive: growth inhibition [1] -12.2% | growth inhibition [2] -3.47% | viability increase [3] -2.86% | viability [4] 101% | viability [5] 101% | inhibition [6] 0.12% | RAM network inhibition [7] 2.04%

CCN(CC)CCN1C(=O)c2ccccc2NC1c1cccc(F)c1 (stereo not drawn)
inactive: growth inhibition [1] -8.46% | growth inhibition [2] 1.83% | viability increase [3] -2.21% | viability [4] 84.4% | viability [5] 91.4% | inhibition [6] 0.75% | RAM network inhibition [7] 8.87%

COc1cccc(C2NC(=O)NC(C)=C2C(=O)Nc2cc(OC)ccc2OC)c1 (stereo not drawn)
inactive: growth inhibition [1] -7.14% | growth inhibition [2] 0.605% | viability increase [3] -0.51% | viability [4] 95.2% | viability [5] 94.9% | inhibition [6] 1.15% | RAM network inhibition [7] 5.92%

Nc1nc2n(n1)C(c1ccccc1Cl)CC(c1ccc(F)cc1)N2 (stereo not drawn)
inactive: growth inhibition [1] 0.695% | growth inhibition [2] 2.18% | viability increase [3] -0.54% | viability [4] 91.6% | viability [5] 88.8% | inhibition [6] 2.58% | RAM network inhibition [7] 0.48%

COc1ccc(C2C(C(=O)NCc3ccccn3)c3cc(OC)c(OC)cc3C(=O)N2C)cc1 (stereo not drawn)
inactive: growth inhibition [1] -3.48% | growth inhibition [2] 1.16% | viability increase [3] -4.5% | viability [4] 98% | viability [5] 95.9% | inhibition [6] -0.135% | RAM network inhibition [7] 5.92%

COc1ccccc1CCNC(=O)c1cnn2c(C(F)F)cc(C)nc12
inactive: growth inhibition [1] -0.75% | growth inhibition [2] 11.3% | viability increase [3] -0.37% | viability [4] 103% | viability [5] 97.7% | inhibition [6] -0.1% | RAM network inhibition [7] 4.32%

O=C(O)CCC(=O)N1CCc2cc(S(=O)(=O)N3CCC(Cc4ccccc4)CC3)ccc21
inactive: growth inhibition [1] -6.24% | growth inhibition [2] 0.935% | viability increase [3] -2.63% | viability [4] 97.8% | viability [5] 82.2% | inhibition [6] 1.47% | RAM network inhibition [7] 3.85%

Cc1cccc(Cn2c(N3CCCCC3C)nc3c2c(=O)[nH]c(=O)n3C)c1 (stereo not drawn)
inactive: growth inhibition [1] -17.5% | growth inhibition [2] -16.4% | viability increase [3] -5.08% | viability [4] 89.3% | viability [5] 78% | inhibition [6] 0.805% | RAM network inhibition [7] 2.4%

CC(CNCc1ccc2c(c1)OCO2)NCc1ccc2c(c1)OCO2 (stereo not drawn)
inactive: growth inhibition [1] -14% | growth inhibition [2] -7.7% | viability increase [3] -3.34% | viability [4] 75% | viability [5] 77.2% | inhibition [6] -0.175% | RAM network inhibition [7] 1.32%

COc1cc(C)c(C)cc1S(=O)(=O)N1CCN(Cc2ccccc2)CC1
inactive: growth inhibition [1] 9.11% | growth inhibition [2] -12.5% | viability increase [3] -3.89% | viability [4] 96.3% | viability [5] 93.5% | inhibition [6] 0.025% | RAM network inhibition [7] 5%

CCCn1cc(S(=O)(=O)CC(=O)Nc2ccc(OC)cc2OC)c2ccccc21
inactive: growth inhibition [1] -7.84% | growth inhibition [2] 6.44% | viability increase [3] -1.59% | viability [4] 97.9% | viability [5] 96.4% | inhibition [6] 2.81% | RAM network inhibition [7] -0.12%

Cc1cnn(C(=O)c2ccccc2Br)c1
inactive: growth inhibition [1] 3.79% | growth inhibition [2] -3.8% | viability increase [3] -1.43% | viability [4] 109% | viability [5] 103% | inhibition [6] -0.355% | RAM network inhibition [7] 1.6%

Cc1ccc(NC2=CC(=O)CC(c3ccco3)C2)c(N)c1 (stereo not drawn)
inactive: growth inhibition [1] -4.58% | growth inhibition [2] 5.45% | viability increase [3] -4.41% | viability [4] 81.2% | viability [5] 86.5% | inhibition [6] 0.07% | RAM network inhibition [7] 2.43%

COCCCNC(=O)CS(=O)Cc1nc(-c2ccccc2C)oc1C (stereo not drawn)
inactive: growth inhibition [1] -4.76% | growth inhibition [2] 18% | viability increase [3] -1.44% | viability [4] 97.9% | viability [5] 102% | inhibition [6] 0.445% | RAM network inhibition [7] 6.27%

CC(=O)c1cccc(NC(=O)CN(c2ccc(F)cc2)S(C)(=O)=O)c1
inactive: growth inhibition [1] -13% | growth inhibition [2] -15.2% | viability increase [3] -3.2% | viability [4] 98.2% | viability [5] 98.7% | inhibition [6] 0.845% | RAM network inhibition [7] 5.96%

Nc1ccc2nc3n(c(=O)c2c1)CCC3
inactive: growth inhibition [1] -2.62% | growth inhibition [2] 4.83% | viability increase [3] 1.87% | viability [4] 104% | viability [5] 108% | inhibition [6] 1.44% | RAM network inhibition [7] 3.92%

CC(C)(C)c1ccc(-c2nnc3sc(-c4ccccn4)nn23)cc1
inactive: growth inhibition [1] -19.2% | growth inhibition [2] -24.6% | viability increase [3] 0.61% | viability [4] 100% | viability [5] 89.2% | inhibition [6] 2.01% | RAM network inhibition [7] 1.31%

COc1ccc(-c2cn3c(C)c(C(=O)N4CCN(c5ccc(OC)cc5)CC4)sc3n2)cc1
inactive: growth inhibition [1] -5.73% | growth inhibition [2] -9.94% | viability increase [3] -1.79% | viability [4] 103% | viability [5] 104% | inhibition [6] 2.58% | RAM network inhibition [7] 3.17%

CSC1=NCCN1C(=O)C(C)Oc1ccccc1 (stereo not drawn)
inactive: growth inhibition [1] 1.44% | growth inhibition [2] -0.77% | viability increase [3] 1.74% | viability [4] 101% | viability [5] 99.2% | inhibition [6] 0.34% | RAM network inhibition [7] 0.46%
